“And” between values parts separate entries of the source, which are not always exact repeats. Identical values can stand only once. Like-named read-outs stand apart in the source and are kept apart here.
Experiments:
L. donovani = details: similar in vivo studies; cited from earlier work
[1] = tested on: L. donovani (strain LdBOB) promastigotes; test: In vitro drug sensitivity assay, promastigotes; format: cell-based, Leishmania donovani; details: for EC50: Leishmania donovani, 72 h, read-out: L. donovani EC50, Promastigote
How it was run: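 Clonal LdBOB promastigotes were grown at 26 °C in stage-specific medium. Triplicate cultures were seeded at 1 × 10⁵ parasites ml⁻¹ with test compound for 72 h, then given 50 μM resazurin, and fluorescence (ex 528, em 590 nm) was read after 4 h. For isobolograms, mid-log promastigotes received the two metabolites in fixed combinations relative to their respective EC50s. The EC50 of each combination was determined at 72 h (triplicate, mean ± SD) and plotted.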

[2] = tested on: L. donovani (strain LdBOB) axenic amastigotes; test: In vitro drug sensitivity assay, axenic amastigotes; format: cell-based; details: Leishmania donovani
How it was run: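 Clonal LdBOB axenic amastigotes were grown at 37 °C in 5% CO₂ in stage-specific medium and cycled between stages after at most 7 passages. Triplicate cultures were seeded at 1 × 10⁵ parasites ml⁻¹ with test compound for 72 h. Resazurin (50 μM) was added, and fluorescence (ex 528, em 590 nm) was read 4 h later. At least three experiments were run; results are weighted mean plus weighted standard deviation.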

[3] = Fexinidazole exposure in mice after acute oral dosing; format: in vivo, BALB/c mice; details: single oral dose of fexinidazole 200 mg kg^−1, mouse blood
[4] = Plasma protein binding by equilibrium dialysis; format: in vitro ADME; details: mouse
[5] = tested on: L. donovani (strain LdBOB) axenic amastigotes overexpressing L. major nitroreductase; test: Drug susceptibility of axenic amastigotes overexpressing L. major nitroreductase; format: cell-based, Leishmania donovani; details: for shift in sensitivity, nitroreductase overexpressing vs wildtype: axenic amastigotes; for EC50: read-out: EC50, axenic amastigotes overexpressing nitroreductase
[6] = tested on: L. donovani (strain LdBOB) axenic amastigotes; test: Cytocidal effect on axenic amastigotes; format: cell-based, Leishmania donovani; details: drug at 10 times its EC50 (sulfone 36 μM), wash-out and sub-culture without drug
How it was run: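 Early-log LdBOB axenic amastigotes (~1 × 10⁶ ml⁻¹), grown at 37 °C in 5% CO₂, were exposed to test compound at 36 μM. At intervals, cell density was counted, and samples were removed, washed and resuspended in fresh drug-free medium. Viability of washed parasites was followed for up to 72 h after drug removal to find the point of irreversible toxicity.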

[7] = tested on: intracellular L. donovani (LV9) amastigotes in peritoneal mouse macrophages; test: In macrophage drug sensitivity assay; format: cell-based, Leishmania donovani; details: strain LV9, peritoneal mouse macrophages, 72h
L. donovani strain LV9 = test: In vivo drug sensitivity, mouse model of visceral leishmaniasis; design: species or system BALB/c mice; details: oral, once daily for 5 days
[8] = 72 h, read-out: L. donovani EC50, Axenic amastigote
[9] = read-out: EC50, wildtype axenic amastigotes

Structure (SMILES)	ED50 (L. donovani) [mg/kg]	ED90 (L. donovani) [mg/kg]	EC50 [1] [µM]	EC50 [2, 8] [µM]	EC50 [2, 9] [µM]	time blood concentration stays above EC99 [3]	fraction unbound [4]	shift in sensitivity, nitroreductase overexpressing vs wildtype [5]	EC50 [5] [µM]	exposure time after which no viable parasites could be recovered [6] [h]	interaction in combination (isobologram) ([1]; fexinidazole sulfoxide plus sulfone, LdBOB promastigotes, 72h)	L. donovani EC50, Amastigote (in macrophages) [7]	tolerability in mice (L. donovani strain LV9; up to 200 mg kg^−1)	ED50 (L. donovani strain LV9; liver parasite burden day 14)
O.O.O.O.O.O.O.O.O.O=C([O-])[C@@H]1[O][Sb](=[O])([O][Sb]2(=[O])[O][C@H]([C@H](O)CO)[C@H](O)[C@H](C(=O)[O-])[O]2)[O][C@H]([C@H](O)CO)[C@@H]1O.[Na+].[Na+].[Na+] (stereo partly drawn) [Pentostam]	20	57	–	–	–	–	–	–	–	–	–	–	–	–
Cn1c([N+](=O)[O-])cnc1COc1ccc(S(C)(=O)=O)cc1 [Fexinidazole sulfone, fexinidazole sulfone]	–	–	4.8 ± 0.1	1.6 ± 0.1	4.4 ± 0.1	more than 24 h	0.73	19 fold	0.23 ± 0.1	30	–	–	–	–
CC1CS(=O)(=O)CCN1/N=C/c1ccc([N+](=O)[O-])o1 (stereo not drawn) [nifurtimox]	–	–	–	–	5.6 ± 0.2	–	–	27 fold	0.2 ± 0.1	–	–	–	–	–
Cn1c([N+](=O)[O-])cnc1COc1ccc([S+](C)[O-])cc1 (stereo not drawn) [Fexinidazole sulfoxide, fexinidazole sulfoxide]	–	–	3.1 ± 0.1	4.5 ± 0.3	–	8 h	0.86	–	–	30	additive	–	–	–
CSc1ccc(OCc2ncc([N+](=O)[O-])n2C)cc1 [Fexinidazole, fexinidazole]	–	–	5.6 ± 0.2	2.8 ± 0.1	–	–	0.15	19 fold	–	–	–	inactive	well tolerated	~12 mg/kg and 11.9 ± 2.3 mg/kg
CCCCCCCCCCCCCCCCOP(=O)([O-])OCC[N+](C)(C)C [Miltefosine, miltefosine]	4	27	6.1 ± 0.3	4.4 ± 0.2	–	–	0.002	no concomitant shift	4.9 ± 0.2	–	–	–	–	–
